Data taken from ChEMBL document CHEMBL5104108, “Concise synthesis and biological activity evaluation of novel pyrazinyl-aryl urea derivatives against several cancer cell lines, which can especially induce T24 apoptotic and necroptotic cell death” (RSC Med Chem, 2022).
Activity calls are given as the source filed them. The calls are words filed in the database; no cut-off is given here.

Columns and labels:
[1] = tested on: T-24; assay: Antiproliferative activity against human T24 cells measured after 48 hrs by MTT assay; format: functional, cell-based; conditions: T-24, 48 h
Procedure, shortened: (§1)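 Cells seeded 5 × 10^3 per well, grown overnight at 37 °C, then exposed to compound at final 1–40 μM (1, 2.5, 5, 7.5, 10, 12.5, 15, 20, 30, 40 μM) for the stated period. MTT added, 4 h at 37 °C, formazan dissolved in DMSO, absorbance read. IC50 = concentration killing 50% of cells relative to untreated control; mean ± S.D. of four independent experiments.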

[2] = Antiproliferative activity against human HCV-29 cells measured after 48 hrs by MTT assay; format: functional, cell-based; conditions: HCV-29, 48 h; procedure, shortened: as §1
[3] = Selectivity index, ratio IC50 for antiproliferative activity against human HCV-29 cells over IC50 for antiproliferative activity against human T24 cells; format: toxicity, cell-based; conditions: HCV-29 cells versus T24 cells
Procedure, shortened: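 MTT assay, 48 h exposure at final 1–40 μM in T24 and normal bladder epithelial HCV29 cells (5 × 10^3/well, seeded overnight, 37 °C). MTT added for 4 h and formazan dissolved in DMSO. IC50 taken relative to untreated control, four parallel samples. SI = IC50(HCV29)/IC50(T24).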

[4] = tested on: T-24; assay: Induction of apoptosis in human T24 cells assessed as apoptotic cells at 2.5 uM measured after 10 hrs by Annexin-V/FITC and propidium iodide staining based flow cytometry analysis; format: functional
Procedure, shortened: (§2)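 T24 cells in 60 mm dishes treated 10 h at 37 °C, collected, PBS-washed, resuspended in binding buffer, stained with Annexin V-FITC and PI for 15 min at room temperature in the dark. At least 1 × 10^4 events per sample by flow cytometry; apoptotic cells = early (Annexin+/PI−) plus late (Annexin+/PI+). Triplicate experiments.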

[5] = tested on: T-24; assay: Induction of apoptosis in human T24 cells assessed as apoptotic cells at 5 uM measured after 10 hrs by Annexin-V/FITC and propidium iodide staining based flow cytometry analysis; format: functional; procedure, shortened: as §2
[6] = tested on: T-24; assay: Induction of apoptosis in human T24 cells assessed as increase in Bax expression at 5 to 7.5 uM measured by Western blot analysis; format: functional, cell-based; conditions: dose 5-7.5 µM
Procedure, shortened: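 Apoptosis-related proteins measured by Western blot in T24 lysates: 40 μg protein per lane by SDS-PAGE, PVDF transfer, primary and peroxidase-linked secondary antibodies, ECL detection, densitometry of gray values with β-actin as loading control.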

[7] = tested on: T-24; assay: Down-regulation of RIPK2 expression in human T24 cells at 7.5 to 10 uM measured in presence of 60 uM Nec-1 after 16 hrs by Western blot analysis; format: functional, cell-based; conditions: dose 7.5-10 µM
Procedure, shortened: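 T24 cells co-incubated 16 h with or without Nec-1 (60 μM). Lysates quantified by BCA, 40 μg protein resolved by SDS-PAGE, transferred to PVDF, probed with primary and peroxidase-conjugated secondary antibodies, detected by ECL. Band gray values normalized to β-actin loading control.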

[8] = tested on: T-24; assay: Up-regulation of caspase-8 mRNA expression in human T24 cells at 2.5 to 7.5 uM measured after 10 hrs by RT-PCR analysis; format: functional, cell-based; conditions: dose 2.5-7.5 µM
[9] = tested on: T-24; assay: Down-regulation of VEGFR-1 mRNA expression in human T24 cells at 5 to 10 uM measured by RT-PCR analysis; format: functional, cell-based; conditions: dose 5-10 µM
[10] = tested on: T-24; assay: Down-regulation of VEGFR-2 mRNA expression in human T24 cells at 7.5 uM measured in presence of 25 uM apatinib by RT-PCR analysis; format: functional, cell-based
[11] = tested on: T-24; assay: Induction of intracellular reactive oxygen species production in human T24 cells assessed as ROS level at 10 uM measured after 16 hrs by flow cytometry analysis; format: functional, cell-based
Procedure, shortened: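 After 16 h treatment, floating and adherent T24 cells pooled and loaded with DCFH-DA (final 10 μM) for 30 min at 37 °C in the dark, washed, resuspended in PBS and analyzed by flow cytometry; fluorescence also quantified by luminescence spectrometry. ROS expressed relative to control; mean ± S.D. of three independent experiments.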

[12] = Half-life in Sprague-Dawley rat at 12 mg/kg, IG measured HPLC analysis; format: ADME, organism-based; conditions: in vivo, po

With `O=C(Nc1ccc(C(F)(F)F)cc1)Nc1cccc(CNc2nccnc2Cl)c1` the IC50 [1] was 4.58 µM, the IC50 [2] was 30 µM and the SI [3] was 6.56. For the same compound, the Activity [4] was 9.01%, the Activity [5] was 14.83% and the Activity [6] was “Active”. For the same compound, the Activity [7] was “Active”, the Activity [8] was “Active” and the Activity [9] was “Active”. For the same compound, the Activity [10] was “Active”, the Activity [11] was “Active” and the half-life [12] was 7.17 h.
